Reference: ChEMBL document CHEMBL3421610, “Antimalarial activity of 4-amidinoquinoline and 10-amidinobenzonaphthyridine derivatives” (J Med Chem, 2015)
Values after ≈ are worked out from the molar mass of the structure shown. Active and inactive are the calls of the source. No cut-off for these calls is given here.

Experiments:
[1] = Half life in mouse liver microsomes at 1 uM by LC/MS analysis; type: ADME
Procedure, shortened: (§1)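 Compound at 1 µM final, diluted from […], with 0.5 mg/mL pooled human or mouse liver microsomes, NADP, MgCl2 and 0.1 M PBS pH 7.4. Reaction started with 1 U/mL G6PD and shaken at 37 °C. Aliquots quenched in cold acetonitrile at 0, 10, 20, 30 and 60 min and quantified by LC/MS. Half-life from log plot of total ion chromatogram area remaining.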

Plasmodium falciparum [2] = experiment: Antimalarial activity against chloroquine-resistant Plasmodium falciparum C235 assessed as growth inhibition after 18 hrs by [3H]-hypoxanthine uptake assay; type: functional, organism-based
Procedure, shortened: (§2)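 P. falciparum clones D6, W2 and TM91C235; modified semiautomated microdilution. Compounds in DMSO, diluted in RPMI 1640 with 10% human plasma, tested over (1.56-100) x 10^-9 M; final DMSO 0.25-0.5%. Inoculum 0.5% parasitemia, 1% hematocrit. 24 h incubation, then [3H]-hypoxanthine added, further 18 h. Harvested and read by scintillation counting; IC50 by nonlinear regression.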

Plasmodium falciparum [3] = experiment: Antimalarial activity against chloroquine-resistant Plasmodium falciparum W2 assessed as growth inhibition after 18 hrs by [3H]-hypoxanthine uptake assay; type: functional, organism-based; procedure, shortened: as §2
[4] = Half life in human liver microsomes at 1 uM by LC/MS analysis; type: ADME; procedure, shortened: as §1
hERG (KCNH2) = hERG (KCNH2) (Homo sapiens, UniProt Q12809); experiment: Inhibition of human ERG expressed in CHL cells assessed as tail current at 10 uM after 7 mins by patch clamp assay relative to control; type: cell-based; conditions: CHL cells expressing human ERG
Plasmodium falciparum [5] = experiment: Antimalarial activity against chloroquine-sensitive Plasmodium falciparum D6 assessed as growth inhibition after 18 hrs by [3H]-hypoxanthine uptake assay; type: functional, organism-based; procedure, shortened: as §2
Mus musculus = experiment: Toxicity in mouse infected with erythrocytic stage of chloroquine resistant Plasmodium berghei ANKA up to 160 mg/kg, po qd administered on day 3, 4 and 5 post infection measured over 30 days; type: organism-based, Erythrocyte; set-up: dose 160 mg/kg, route oral; conditions: in vivo, 720 h
Procedure, shortened: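 Male mice of 16-20 g infected intraperitoneally with CQ-resistant P. berghei ANKA (5 x 10^6 infected erythrocytes). Oral dosing once daily on days 3-5, five mice per group. Animals followed for 30 days by blood films; mice losing >20% body weight sacrificed.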

Plasmodium berghei [6] = experiment: Antimalarial activity against erythrocytic stage of chloroquine resistant Plasmodium berghei ANKA infected in mouse assessed as cure rate at 120 mg/kg, po qd administered on day 3, 4 and 5 post infection measured 3 times per week for 30 days, starting from day 3 by Thompson test; type: functional, organism-based; set-up: dose 120 mg/kg
Procedure, shortened: (§3)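 Male mice of 16-20 g inoculated intraperitoneally with 5 x 10^6 erythrocytes infected with CQ-resistant P. berghei ANKA. Drug given orally as a suspension once daily on days 3, 4 and 5 post-infection, five mice per dose. Blood films from day 3, three times weekly for 30 days. Cure means parasite-negative on day 30 or surviving 30 days. Mice losing >20% body weight sacrificed.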

HepG2 = experiment: Cytotoxicity against human HepG2 cells after 48 hrs by MTT assay; type: cell-based; conditions: HepG2, 48 h
Procedure, shortened: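 HepG2 cells in supplemented MEM, plated at 9570 cells/well in 384-well format and incubated overnight at 37 °C, 5% CO2. Twelve duplicate 1.6-fold dilutions, 57–10,000 ng/ml, incubated 48 h. MTT added for 1 h at room temperature in the dark, formazan dissolved in acidified isopropanol, absorbance read. IC50 by sigmoidal variable-slope nonlinear regression; tryptanthrin control.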

Plasmodium berghei [7] = experiment: Antimalarial activity against erythrocytic stage of chloroquine resistant Plasmodium berghei ANKA infected in mouse assessed as cure rate at 160 mg/kg, po qd administered on day 3, 4 and 5 post infection measured 3 times per week for 30 days, starting from day 3 by Thompson test; type: functional, organism-based; set-up: dose 160 mg/kg; procedure, shortened: as §3
Plasmodium berghei [8] = experiment: Antimalarial activity against erythrocytic stage of chloroquine resistant Plasmodium berghei ANKA infected in mouse assessed as cure rate at 60 mg/kg, po qd administered on day 3, 4 and 5 post infection measured 3 times per week for 30 days, starting from day 3 by Thompson test; type: functional, organism-based; set-up: dose 60 mg/kg; procedure, shortened: as §3
Plasmodium berghei [9] = experiment: Antimalarial activity against erythrocytic stage of chloroquine resistant Plasmodium berghei ANKA infected in mouse assessed as cure rate at 15 mg/kg, po qd administered on day 3, 4 and 5 post infection measured 3 times per week for 30 days, starting from day 3 by Thompson test; type: functional, organism-based; set-up: dose 15 mg/kg; procedure, shortened: as §3
Plasmodium berghei [10] = experiment: Antimalarial activity against erythrocytic stage of chloroquine resistant Plasmodium berghei ANKA infected in mouse assessed as parasite clearance at 160 mg/kg, po qd administered on day 3, 4 and 5 post infection measured on day 2 to 7 post last dose; type: functional, organism-based; set-up: dose 160 mg/kg
Procedure, shortened: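 Male mice of 16-20 g inoculated intraperitoneally with 5 x 10^6 erythrocytes infected with CQ-resistant P. berghei ANKA. Drug given orally as a suspension once daily on days 3, 4 and 5 post-infection, five mice per dose. Parasitemia followed by blood films from day 3, three times weekly for 30 days; infected untreated mice served as negative controls.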

Salmonella typhi = experiment: Mutagenicity in Salmonella typhi by Ames test; type: toxicity, organism-based; conditions: salmonella enterica subsp. enterica […]

Chain of hERG (KCNH2) (Q12809 whole entry): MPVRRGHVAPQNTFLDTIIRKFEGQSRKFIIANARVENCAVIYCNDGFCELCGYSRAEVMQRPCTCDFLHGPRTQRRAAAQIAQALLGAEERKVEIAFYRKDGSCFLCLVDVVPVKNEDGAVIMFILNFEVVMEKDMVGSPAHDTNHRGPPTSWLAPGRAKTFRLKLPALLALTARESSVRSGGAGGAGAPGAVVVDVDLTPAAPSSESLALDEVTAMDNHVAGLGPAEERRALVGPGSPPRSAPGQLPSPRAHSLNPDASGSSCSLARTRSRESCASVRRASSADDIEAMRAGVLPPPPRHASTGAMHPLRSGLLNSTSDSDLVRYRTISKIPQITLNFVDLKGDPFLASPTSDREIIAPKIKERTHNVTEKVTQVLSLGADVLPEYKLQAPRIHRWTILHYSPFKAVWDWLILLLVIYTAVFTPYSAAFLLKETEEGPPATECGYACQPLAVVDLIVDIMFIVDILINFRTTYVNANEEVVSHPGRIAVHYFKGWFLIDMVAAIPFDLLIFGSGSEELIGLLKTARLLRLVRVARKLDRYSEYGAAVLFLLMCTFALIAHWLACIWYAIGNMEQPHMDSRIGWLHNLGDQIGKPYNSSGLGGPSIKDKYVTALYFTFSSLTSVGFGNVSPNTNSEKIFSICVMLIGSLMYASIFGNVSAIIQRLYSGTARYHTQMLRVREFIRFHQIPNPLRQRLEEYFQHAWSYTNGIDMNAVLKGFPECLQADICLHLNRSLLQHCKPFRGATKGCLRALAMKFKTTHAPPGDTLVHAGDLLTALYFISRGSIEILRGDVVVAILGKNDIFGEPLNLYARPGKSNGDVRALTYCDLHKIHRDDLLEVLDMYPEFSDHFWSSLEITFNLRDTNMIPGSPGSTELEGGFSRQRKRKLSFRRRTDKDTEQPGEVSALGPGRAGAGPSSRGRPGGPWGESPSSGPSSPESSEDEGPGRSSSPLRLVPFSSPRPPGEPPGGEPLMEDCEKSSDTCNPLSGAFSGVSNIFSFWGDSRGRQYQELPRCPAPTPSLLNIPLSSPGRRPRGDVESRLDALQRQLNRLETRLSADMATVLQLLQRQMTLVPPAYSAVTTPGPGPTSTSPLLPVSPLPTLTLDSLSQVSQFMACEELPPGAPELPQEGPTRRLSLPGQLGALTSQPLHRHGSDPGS

| Compound | half-life at 1 µM [1] | IC50 (Plasmodium falciparum [2]) | IC50 (Plasmodium falciparum [3]) | half-life at 1 µM [4] | inhibition at 7 min, 10 µM (hERG (KCNH2)) | IC50 (Plasmodium falciparum [5]) | Activity (Mus musculus) | Activity (Plasmodium berghei [6]) | IC50 (HepG2) | Activity (Plasmodium berghei [7]) | Activity (Plasmodium berghei [8]) | Activity (Plasmodium berghei [9]) | Activity (Plasmodium berghei [10]) | Activity (Salmonella typhi) |
| --- | --- | --- | --- | --- | --- | --- | --- | --- | --- | --- | --- | --- | --- | --- |
| COc1ccc2nc3cc(Cl)ccc3c(N/C(=N/CCCN3CCCCC3)c3ccccc3)c2n1 | 12 min | 0.0043 µM | 0.0033 µM | 9 min | 80% | 0.0051 µM | Non-toxic | Active | 2.56 µg/mL (≈ 5.25 µM) |  |  |  |  |  |
| CCN(CC)CCCCN/C(=N\c1ccnc2cc(Cl)ccc12)C(C)C | 42 min | 0.125 µM | 0.254 µM | 55 min | 54.6% | 0.061 µM | Non-toxic |  | 5.01 µg/mL (≈ 13.4 µM) | Active |  |  |  |  |
| COc1ccc2nc3cc(Cl)ccc3c(N/C(C)=N/CCCN3CCCCC3)c2n1 | 15 min | 0.0131 µM | 0.0249 µM | 14 min | 94.5% | 0.008 µM | Non-toxic | Active | 2.81 µg/mL (≈ 6.59 µM) |  |  |  |  |  |
| CC(C)/C(=N/c1ccnc2cc(Cl)ccc12)NCCCCN1CCCCC1 | 31 min | 0.012 µM | 0.0186 µM | 29 min | 33% | 0.0075 µM | Non-toxic | Active | 5.71 µg/mL (≈ 14.8 µM) |  |  |  |  |  |
| CCN(CC)CC(C)(C)C/N=C(/Nc1c2ccc(Cl)cc2nc2ccc(OC)nc12)c1ccccc1 | > 60 min | 0.0297 µM | 0.061 µM | > 60 min | 10% | 0.0218 µM | Non-toxic |  | > 24.2 µg/mL |  | Active | Active |  |  |
| C/C(=N/c1ccnc2cc(Cl)ccc12)NCCCCN1CCCCC1 | > 60 min | 0.064 µM | 0.126 µM | > 60 min |  | 0.062 µM | Non-toxic |  | 9.81 µg/mL (≈ 27.3 µM) | inactive |  |  | Active |  |
| COc1ccc2nc3cc(Cl)ccc3c(N/C(=N/CCCN(C)C)c3ccc(Cl)cc3)c2n1 | > 60 min | 0.0043 µM | 0.0066 µM | 32 min | 77% | 0.0028 µM | Non-toxic |  | 2.51 µg/mL (≈ 5.2 µM) |  | Active | Active |  | Non-toxic |
| CN(C)CCCN/C(=N\c1ccnc2cc(Cl)ccc12)c1ccc(Cl)cc1 | 35 min | 0.0011 µM | 0.0029 µM | 48 min | 115% | 0.002 µM |  |  | 1.93 µg/mL (≈ 4.8 µM) |  |  |  |  | Non-toxic |
| C/C(=N/c1ccnc2cc(Cl)ccc12)NC1CCN(C(C)C)CC1 | > 60 min | 0.134 µM | 0.166 µM | > 60 min |  | 0.108 µM | Non-toxic |  | 5.71 µg/mL (≈ 16.6 µM) | inactive |  |  | Active |  |
| CCN(CC)CCN/C(=N\c1ccnc2cc(Cl)ccc12)C(C)C | 12 min | 0.052 µM | 0.097 µM | > 60 min |  | 0.054 µM | Toxic |  | 12.7 µg/mL (≈ 36.6 µM) | Active |  |  |  |  |
| CCN(CC)CCC/N=C(\C)Nc1c2ccc(Cl)cc2nc2ccc(OC)nc12 | 29 min | 0.0266 µM | 0.041 µM | 33 min | 100% | 0.0176 µM | Non-toxic | Active | 2.06 µg/mL (≈ 4.97 µM) |  |  |  |  |  |
| COc1ccc2nc3cc(Cl)ccc3c(N/C(C)=N/CCCN(C)C)c2n1 | 42 min | 0.0513 µM | 0.1 µM | > 60 min | 91.5% | 0.026 µM | Non-toxic | Active | 18.1 µg/mL (≈ 46.8 µM) |  |  |  |  |  |
| C/C(=N/c1ccnc2cc(Cl)ccc12)NC1CCN(Cc2ccccc2)CC1 | > 60 min | 0.087 µM | 0.199 µM | > 60 min |  | 0.056 µM | Non-toxic |  | 8.07 µg/mL (≈ 20.5 µM) | inactive |  |  | Active |  |
| COc1ccc2nc3cc(Cl)ccc3c(N/C(=N/CCCN(C)C)c3ccccc3)c2n1 | 44 min | 0.0017 µM | 0.00198 µM | 18 min | 48.9% | 0.0018 µM | Non-toxic | Active | 5.78 µg/mL (≈ 12.9 µM) |  | Active |  |  |  |
| CCN(CC)CCCCN/C(C)=N\c1ccnc2cc(Cl)ccc12 | > 60 min | 0.026 µM | 0.0983 µM | > 60 min |  | 0.0249 µM | Non-toxic |  | 2.68 µg/mL (≈ 7.73 µM) | inactive |  |  | Active |  |
| CC(C)/C(=N/c1ccnc2cc(Cl)ccc12)NCCCN1CCCCC1 | 43 min | 0.056 µM | 0.091 µM | 29 min | 74.5% | 0.034 µM | Non-toxic |  | > 24.2 µg/mL | Active |  |  |  |  |
